Shown are actives, neighbours in structure and some others; about 3.7% of the full set was active somewhere.
Kir21 inh: inhibitors of mouse Kir2.1 inward-rectifier potassium channel; Inward rectifier potassium channel 2 (Mus musculus), P35561; HEK293-Kir2.1, FluxOR thallium flux fluorescence; stronger effect = lower value; B-score at 10 µM; 310,000 tested, 0.85% active;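 active = fluorescence ratio B-score at or below minus 3 SD of library scores, with starting-brightness B-score within 2 SD, cut at about -4.2 in these data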;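 also: channel flux triggered by added potassium and thallium sulfate stimulus; B-score of peak minus minimum fluorescence over baseline after thallium stimulus; more negative B-score means stronger Kir2.1 block with less thallium influx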
hERG protect: hERG rescue from dofetilide block, primary screen, cell-based, CHO-hERG, FluxOR thallium flux, dofetilide IC70. Voltage-gated inwardly rectifying potassium channel KCNH2 (Homo sapiens), Q12809. dofetilide IC70 present. activation (rescue from dofetilide block), less the hit threshold, % at 10 µM. 310,000 tested, 0.51% active;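 active = activation above the mean of controls blocked by dofetilide plus 5 SD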;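 also: thallium influx through hERG after potassium depolarization seen as dye fluorescence rise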
KCNQ1 pot: potentiators or activators of KCNQ1 channel, primary screen, cell-based, thallium flux, high-throughput; B-score at 10 µM; Potassium voltage-gated channel subfamily KQT member 1 (Homo sapiens), P51787; 310,000 tested, 0.35% active; CHO-K1 KCNQ1, thallium flux FluxOR fluorescence; stronger effect = higher value;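 active = fluorescence ratio B-score, a plate-corrected score, at least three library SD, with initial intensity B-score within 5 SD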
Target sequence (P51787 whole entry, looked up): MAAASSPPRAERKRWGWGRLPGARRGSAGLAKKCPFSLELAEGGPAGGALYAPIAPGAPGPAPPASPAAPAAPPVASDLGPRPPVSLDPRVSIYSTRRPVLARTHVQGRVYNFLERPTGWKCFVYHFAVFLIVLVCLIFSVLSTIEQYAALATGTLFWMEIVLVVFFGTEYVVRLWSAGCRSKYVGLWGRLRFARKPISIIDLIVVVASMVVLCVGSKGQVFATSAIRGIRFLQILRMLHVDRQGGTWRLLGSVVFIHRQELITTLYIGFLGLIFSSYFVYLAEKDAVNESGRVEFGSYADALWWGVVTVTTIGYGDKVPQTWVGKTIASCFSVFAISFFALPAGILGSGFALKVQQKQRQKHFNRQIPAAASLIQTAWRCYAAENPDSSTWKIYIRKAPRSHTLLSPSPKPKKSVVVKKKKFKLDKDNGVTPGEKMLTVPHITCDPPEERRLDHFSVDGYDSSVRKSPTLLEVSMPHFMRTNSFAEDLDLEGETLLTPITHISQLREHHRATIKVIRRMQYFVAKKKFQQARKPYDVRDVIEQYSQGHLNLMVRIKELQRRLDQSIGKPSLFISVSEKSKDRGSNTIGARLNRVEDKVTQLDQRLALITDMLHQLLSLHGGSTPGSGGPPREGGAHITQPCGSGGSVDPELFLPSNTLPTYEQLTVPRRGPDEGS
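Material: CHO-K1 cells stably expressing KCNQ1. Medium: assay buffer for compound exposure, DMSO matched across wells. Reagent: K+/Tl+ depolarizing stimulus. Compound dosing: single-concentration screen. Times: 37 °C overnight plating, 90-min dark dye load, 20-min compound pretreatment. Technique: FluxOR Tl+ flux fluorescence.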
KCNK3 inh: human KCNK3 channel inhibitors, primary screen, CHO cells, FluxOR thallium flux, B-score; Potassium channel subfamily K member 3 (Homo sapiens), O14649; AID 602410, 2012; B-score at 10 µM; FluxOR fluorescence; stronger effect = lower value; 340,000 tested, 0.84% active;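 active = B-score under library mean minus 4 SD, starting fluorescence ratio at most library mean plus 5 SD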;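 also: more negative B-score means stronger inhibition of thallium flux through KCNK3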
KCNQ1 inh: inhibitors of human KCNQ1 channel, primary screen, cell-based, thallium flux, high-throughput; 310,000 tested, 1.3% active; Potassium voltage-gated channel subfamily KQT member 1 (Homo sapiens), P51787; B-score at 10 µM; CHO-K1 KCNQ1, FluxOR thallium flux fluorescence; stronger effect = higher value;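 active = compounds whose thallium flux B-score, printed positive for inhibition, exceeds three library SD while starting fluorescence stays within three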;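 also: channel opened by potassium depolarization with thallium stimulus after 20 min compound exposure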
KCNK9 block: KCNK9 potassium channel inhibitors, primary screen, HEK293 cells, thallium flux; Potassium channel subfamily K member 9 (Homo sapiens), Q9NPC2; FluxOR thallium flux fluorescence; stronger effect = lower value; B-score at 10 µM; 310,000 tested, 1.2% active; AID 488922, 2010;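 active = ratio B-score over 3 SD below the library mean, with starting fluorescence within 5 SD of its mean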;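 also: negative B-score means less thallium flux so channel inhibition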
Active calls of the source: *.

Results for CCOc1ccc(-n2cc(C(=O)Nc3cccc(C)n3)c3cc(OC)c(OC)cc3c2=O)cc1 ?
Kir21 inh: 0.93; hERG protect: -14.3; KCNQ1 pot: 13*; KCNK3 inh: inactive; KCNQ1 inh: inactive; KCNK9 block: inactive

How did Cc1c(C(Nc2ccccn2)c2ccc(Cl)cc2)c(=O)n(-c2ccccc2)n1C (stereo unspecified) do in these assays?
Kir21 inh: 0.18; hERG protect: -17.0; KCNQ1 pot: inactive; KCNK3 inh: inactive; KCNQ1 inh: inactive; KCNK9 block: -6.62*

What do the screens show for `Cc1cc(C(F)(F)F)n(-c2nc(C(=O)N/N=C/c3ccc(F)cc3)cs2)n1`?
Kir21 inh: 0.26; hERG protect: -13.7; KCNQ1 pot: inactive; KCNK3 inh: inactive; KCNQ1 inh: inactive; KCNK9 block: inactive

What do the screens show for `O=C(NCCCN1CCOCC1)c1cn(-c2ccccc2)nc1-c1cccs1`?
Kir21 inh: -4.49*; hERG protect: -11.3; KCNQ1 pot: inactive; KCNK3 inh: inactive; KCNQ1 inh: inactive; KCNK9 block: inactive

Results for CC(=O)c1ccc(NC(=O)N2CCCC(C(=O)c3ccc4c(c3)OCO4)C2)cc1 (stereo unspecified) ?
Kir21 inh: 1.3; hERG protect: -14.1; KCNQ1 pot: inactive; KCNK3 inh: inactive; KCNQ1 inh: inactive; KCNK9 block: inactive

What do the screens show for `O=C(N=C1SC2CS(=O)(=O)CC2N1Cc1ccc(Cl)cc1)C1CC1` (stereo unspecified)?
Kir21 inh: 1.08; hERG protect: -6.3; KCNQ1 pot: inactive; KCNK3 inh: inactive; KCNQ1 inh: inactive; KCNK9 block: inactive

Results for O=c1oc2cc(O)ccc2c2c1CCCC2 ?
Kir21 inh: -6.49*; hERG protect: -23.5; KCNQ1 pot: inactive; KCNK3 inh: inactive; KCNQ1 inh: inactive; KCNK9 block: inactive

How did Fc1ccc(-c2nc3ccccc3[nH]2)cc1 do in these assays?
Kir21 inh: -0.07; hERG protect: -9.6; KCNQ1 pot: inactive; KCNK3 inh: inactive; KCNQ1 inh: inactive; KCNK9 block: inactive

What do the screens show for `O=C(COC(=O)c1ccco1)Nc1nc2ccccc2s1`?
Kir21 inh: 0.03; hERG protect: 7.3*; KCNQ1 pot: inactive; KCNK3 inh: inactive; KCNQ1 inh: inactive; KCNK9 block: inactive

How did CN(CCCNC(=O)c1cc2c(Cl)nc3ccccc3c2s1)Cc1ccccc1 do in these assays?
Kir21 inh: -4.97*; hERG protect: -21.6; KCNQ1 pot: inactive; KCNK3 inh: inactive; KCNQ1 inh: inactive; KCNK9 block: inactive

How did CCn1c2ccccc2c2cc(NC(=O)c3coc(=O)c(Br)c3)ccc21 do in these assays?
Kir21 inh: -1.32; hERG protect: -18.6; KCNQ1 pot: inactive; KCNQ1 inh: inactive; KCNK9 block: -8.81*

What do the screens show for `CC1(C)Cc2c(c(N3CCOCC3)nc3snc(N)c23)CO1`?
Kir21 inh: -1.11; hERG protect: -19.9; KCNQ1 pot: inactive; KCNK3 inh: inactive; KCNQ1 inh: inactive; KCNK9 block: -7.01*

What do the screens show for `CN(C)C(CNC(=O)c1ccc(-c2ccccc2)cc1)c1ccccc1` (stereo unspecified)?
Kir21 inh: -3.14; hERG protect: -11.4; KCNQ1 pot: inactive; KCNK3 inh: inactive; KCNQ1 inh: 6*; KCNK9 block: inactive

How did CCOC(=O)C1=C(C)N=c2s/c(=C/c3cccc([N+](=O)[O-])c3O)c(=O)n2C1c1cc(OC)c(OC)c(OC)c1 (stereo unspecified) do in these assays?
Kir21 inh: -0.33; hERG protect: -15.9; KCNQ1 pot: inactive; KCNK3 inh: inactive; KCNQ1 inh: 8*; KCNK9 block: inactive

What do the screens show for `Cc1ccc(-c2csc3ncnc(N4CCN(c5ccccc5O)CC4)c23)cc1`?
Kir21 inh: 2.34; hERG protect: -10.9; KCNQ1 pot: inactive; KCNK3 inh: inactive; KCNQ1 inh: inactive; KCNK9 block: inactive

How did CCOC(=O)CC(NC(=O)c1cccs1)c1ccc(OCC)cc1 (stereo unspecified) do in these assays?
Kir21 inh: 0.95; hERG protect: 8.6*; KCNQ1 pot: inactive; KCNK3 inh: inactive; KCNQ1 inh: inactive; KCNK9 block: inactive

How did Cc1ccccc1N(C(=O)CNC(=O)c1ccco1)C(C(=O)NC1CCCCC1)c1cccnc1 (stereo unspecified) do in these assays?
Kir21 inh: 1.07; hERG protect: -7.0; KCNQ1 pot: inactive; KCNK3 inh: inactive; KCNQ1 inh: inactive; KCNK9 block: inactive

Results for NCC(c1ccc(Cl)cc1Cl)c1c[nH]c2ccccc12 (stereo unspecified) ?
Kir21 inh: -8.72*; hERG protect: -8.4; KCNQ1 pot: inactive; KCNK3 inh: inactive; KCNQ1 inh: inactive; KCNK9 block: inactive

Results for Cc1cccc2sc(NC(=O)c3ccc(OCC4CCCO4)cc3)nc12 (stereo unspecified) ?
Kir21 inh: 0.25; hERG protect: 6.5*; KCNQ1 pot: inactive; KCNK3 inh: inactive; KCNQ1 inh: inactive; KCNK9 block: inactive

How did O=C(Cc1ccccc1[N+](=O)[O-])NCCSCc1c(F)cccc1Cl do in these assays?
Kir21 inh: 1.23; hERG protect: -5.5; KCNQ1 pot: inactive; KCNK3 inh: inactive; KCNQ1 inh: inactive; KCNK9 block: inactive

Results for O=[N+]([O-])c1ccc2nc(-c3ccc(Cl)cc3)[nH]c2c1 ?
Kir21 inh: -1.37; hERG protect: -8.1; KCNQ1 pot: inactive; KCNK3 inh: inactive; KCNQ1 inh: 6*; KCNK9 block: inactive

Results for Cc1ccc(NC(=O)Nc2ccccc2F)cc1S(=O)(=O)N1CCOCC1 ?
KCNK3 inh: -10*

What do the screens show for `Cc1ccc(CNC(=O)NCc2ccccc2)cc1`?
Kir21 inh: 0.54; hERG protect: -4.5; KCNQ1 pot: inactive; KCNK3 inh: inactive; KCNQ1 inh: inactive; KCNK9 block: inactive

How did O=C(Cc1ccccc1)Nc1cccc(-c2nnc(-c3ccco3)o2)c1 do in these assays?
Kir21 inh: 0.93; hERG protect: -13.3; KCNQ1 pot: inactive; KCNK3 inh: inactive; KCNQ1 inh: inactive; KCNK9 block: inactive

How did CC1CCN(C(=O)Cn2nnc(-c3ccc([N+](=O)[O-])cc3)n2)CC1 do in these assays?
Kir21 inh: 0.12; hERG protect: -8.1; KCNQ1 pot: inactive; KCNK3 inh: inactive; KCNQ1 inh: inactive; KCNK9 block: inactive

How did Oc1c(Br)cc(Br)cc1/C=N/n1c(-c2ccccc2)n[nH]c1=S do in these assays?
Kir21 inh: 0.41; hERG protect: -18.2; KCNQ1 pot: 12*; KCNK3 inh: inactive; KCNQ1 inh: inactive; KCNK9 block: inactive

What do the screens show for `CCCOc1ccc(C(C(=O)OCCN(CC)CC)c2ccccc2)cc1` (stereo unspecified)?
Kir21 inh: -0.79; hERG protect: -7.5; KCNQ1 pot: inactive; KCNK3 inh: inactive; KCNQ1 inh: inactive; KCNK9 block: inactive

Results for CC(C)c1nc(N2CCN(C(=O)c3ccco3)CC2)c(C#N)c2c1COC(C)(C)C2 ?
Kir21 inh: -2.13; hERG protect: -21.5; KCNQ1 pot: inactive; KCNK3 inh: inactive; KCNQ1 inh: inactive; KCNK9 block: inactive

Results for C[C@H]1CCC(=O)N([C@H](CN=[N+]=[N-])Cc2ccccc2)CC1 ?
Kir21 inh: -2.47; hERG protect: -2.6; KCNQ1 pot: inactive; KCNK3 inh: inactive; KCNQ1 inh: inactive; KCNK9 block: inactive
